# Experimental data published in ChEMBL document CHEMBL1144751, “Synthesis of caged 2,3,3a,7a-tetrahydro-3,6-methanobenzofuran-7(6H)-ones: Evaluating the minimum structure for apoptosis induction by gambogic acid” (Bioorg Med Chem, 2008).
# Assays:
# [1] = tested on: T47D; experiment: Induction of apoptosis in human T47D cells assessed as caspase 3 activation after 24 hrs; type: functional, cell-based
# How it was run: (§1)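 Cell-based caspase-3 activation HTS assay. After compound exposure, the fluorogenic caspase-3 substrate N-(Ac-DEVD)-N-ethoxycarbonyl-R110 in caspase buffer was added and incubated 2 h at 37 °C. Fluorescence was read as RFU. Activation is the ratio of net RFU for treated samples to that of control samples. Values are means ± SEM of three or more experiments.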
# [2] = tested on: HCT-116; experiment: Induction of apoptosis in human HCT116 cells assessed as caspase 3 activation after 24 hrs; type: functional, cell-based; details: HCT-116, 24 h; how it was run: as §1
# [3] = tested on: SNU-398; experiment: Induction of apoptosis in human SNU398 cells assessed as caspase 3 activation after 24 hrs; type: functional, cell-based; details: SNU-398, 24 h; how it was run: as §1
# [4] = tested on: T47D; experiment: Growth inhibition of human T47D cells after 48 hrs by CellTiter-Glo assay; type: functional
# How it was run: (§2)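 T47D, HCT116 and SNU398 cells from ATCC, run in 96-well format. Cells were exposed continuously to test compound for 48 h, then given CellTiter-Glo reagent, mixed by agitation, held 10–15 min at room temperature and read by luminescence. GI50 is the concentration giving 50% inhibition relative to untreated control cells. Values are means ± SEM of three experiments.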
# [5] = tested on: HCT-116; experiment: Growth inhibition of human HCT116 cells after 48 hrs by CellTiter-Glo assay; type: functional; details: HCT-116, 48 h; how it was run: as §2
# [6] = tested on: SNU-398; experiment: Growth inhibition of human SNU398 cells after 48 hrs by CellTiter-Glo assay; type: functional; details: SNU-398, 48 h; how it was run: as §2
structure (smiles),measurement,setting,value
C=CC[C@]12OCC3C[C@@]4(Oc5ccccc5C(=O)C4=C[C@@H]31)C2=O,EC50,[1],5900 nM
same,EC50,[2],> 20000 nM
same,EC50,[3],5100 nM
same,GI50,[4],1400 nM
same,GI50,[5],1500 nM
same,GI50,[6],1500 nM
CC(C)=CC[C@]12OC(C)(C)C3C[C@@]4(OC(c5ccccc5)=CC(=O)C4=C[C@@H]31)C2=O,EC50,[1],4800 nM
same,EC50,[2],3600 nM
same,EC50,[3],2500 nM
same,GI50,[4],1000 nM
same,GI50,[5],900 nM
same,GI50,[6],1200 nM
CC(C)=CC[C@]12OC(C)(C)C3C[C@@]4(Oc5ccccc5C(=O)C4=C[C@@H]31)C2=O,EC50,[1],2700 nM
same,EC50,[2],1900 nM
same,EC50,[3],1500 nM
same,GI50,[4],300 nM
same,GI50,[5],200 nM
same,GI50,[6],300 nM
CC(C)=CC[C@@]12OC(C)(C)C3C[C@H](C=C4C(=O)c5ccccc5O[C@]431)C2=O,EC50,[1],3000 nM
same,EC50,[2],2300 nM
same,EC50,[3],900 nM
same,GI50,[4],200 nM
same,GI50,[5],200 nM
same,GI50,[6],200 nM
C=CC[C@@]12OCC3C[C@H](CC4C(=O)c5ccccc5O[C@@]341)C2=O (stereo partly drawn),EC50,[1],> 20000 nM
same,EC50,[2],> 20000 nM
same,EC50,[3],> 20000 nM
same,GI50,[4],> 20000 nM
same,GI50,[5],> 20000 nM
same,GI50,[6],> 20000 nM
C=CC[C@@]12CC3CO[C@](CC=C)(C1=O)[C@@]3(CC=C)C=C2C(=O)c1ccccc1,EC50,[1],> 20000 nM
same,EC50,[2],> 20000 nM
same,EC50,[3],> 20000 nM
C=CC[C@@]12OCC3C[C@H](C=C4C(=O)c5ccccc5O[C@]431)C2=O,EC50,[1],> 20000 nM
same,EC50,[2],7100 nM
same,EC50,[3],5700 nM
same,GI50,[4],1600 nM
same,GI50,[5],1600 nM
same,GI50,[6],1900 nM
CC(C)=CCC[C@]1(C)C=Cc2c(O)c3c(c(CC=C(C)C)c2O1)O[C@]12C(C[C@H]4CC1C(C)(C)O[C@@]2(C/C=C(\C)C(=O)O)C4=O)C3=O (stereo partly drawn),EC50,[1],> 20000 nM
same,EC50,[2],> 20000 nM
same,EC50,[3],> 20000 nM
same,GI50,[4],> 20000 nM
same,GI50,[5],> 20000 nM
same,GI50,[6],> 20000 nM
C=CC[C@@]12C=C(C(=O)c3ccccc3)[C@]3(CC=C)C(CO[C@@]3(CC=C)C1=O)C2,EC50,[1],> 20000 nM
same,EC50,[2],> 20000 nM
same,EC50,[3],> 20000 nM
same,GI50,[4],> 20000 nM
same,GI50,[5],> 20000 nM
same,GI50,[6],> 20000 nM
CC(C)=CC[C@@]12OC(C)(C)C3C[C@H](C=C4C(=O)C=C(c5ccccc5)O[C@]431)C2=O,EC50,[1],5100 nM
same,EC50,[2],5400 nM
same,EC50,[3],2600 nM
same,GI50,[4],1400 nM
same,GI50,[5],1100 nM
same,GI50,[6],1200 nM
CC(C)=CCC[C@]1(C)C=Cc2c(O)c3c(c(CC=C(C)C)c2O1)O[C@]12C(=C[C@@H]4C[C@H]1C(C)(C)O[C@@]2(C/C=C(/C)C(=O)O)C4=O)C3=O [GAMBOGIC ACID],EC50,[1],700 nM
same,EC50,[2],700 nM
same,EC50,[3],700 nM
same,GI50,[4],200 nM
same,GI50,[5],100 nM
same,GI50,[6],200 nM
